Experimental data taken from ChEMBL document CHEMBL1926642, “Relevance of the C-5 position to schweinfurthin induced cytotoxicity” (2011).

Columns and labels:
Type in all cases: functional
MOLT-4 = assay: Growth inhibition of human MOLT4 cells after 48 hrs by sulforhodamine B assay; details: MOLT-4, 48 h; for TGI: read-out: pTGI (converted)
OVCAR-8 = assay: Growth inhibition of human OVCAR8 cells after 48 hrs by sulforhodamine B assay; details: OVCAR-8, 48 h; for TGI: read-out: pTGI (converted)
SK-MEL-2 = assay: Growth inhibition of human SK-MEL-2 cells after 48 hrs by sulforhodamine B assay; details: SK-MEL-2, 48 h; for TGI: read-out: pTGI (converted)
CAKI-1 = assay: Growth inhibition of human Caki1 cells after 48 hrs by sulforhodamine B assay; details: CAKI-1, 48 h; for TGI: read-out: pTGI (converted)
IGROV-1 = assay: Growth inhibition of human IGROV1 cells after 48 hrs by sulforhodamine B assay; details: IGROV-1, 48 h; for TGI: read-out: pTGI (converted)
HCT-116 = assay: Growth inhibition of human HCT116 cells after 48 hrs by sulforhodamine B assay; details: HCT-116, 48 h; for TGI: read-out: pTGI (converted)
EKVX = assay: Growth inhibition of human EKVX cells after 48 hrs by sulforhodamine B assay; details: for TGI: read-out: pTGI (converted)
OVCAR-3 = assay: Growth inhibition of human OVCAR3 cells after 48 hrs by sulforhodamine B assay; details: OVCAR-3, 48 h; for TGI: read-out: pTGI (converted)
NCI-H460 = assay: Growth inhibition of human NCI-H460 cells after 48 hrs by sulforhodamine B assay; details: NCI-H460, 48 h; for TGI: read-out: pTGI (converted)
SF-295 = assay: Growth inhibition of human SF295 cells after 48 hrs by sulforhodamine B assay; details: SF-295, 48 h; for TGI: read-out: pTGI (converted)
NCI-H226 = assay: Growth inhibition of human NCI-H226 cells after 48 hrs by sulforhodamine B assay; details: NCI-H226, 48 h; for TGI: read-out: pTGI (converted)
SK-OV-3 = assay: Growth inhibition of human SKOV3 cells after 48 hrs by sulforhodamine B assay; details: SK-OV-3, 48 h; for TGI: read-out: pTGI (converted)
OVCAR-4 = assay: Growth inhibition of human OVCAR4 cells after 48 hrs by sulforhodamine B assay; details: OVCAR-4, 48 h; for TGI: read-out: pTGI (converted)
UO-31 = assay: Growth inhibition of human UO31 cells after 48 hrs by sulforhodamine B assay; details: UO-31, 48 h; for TGI: read-out: pTGI (converted)
KM12 = assay: Growth inhibition of human KM12 cells after 48 hrs by sulforhodamine B assay; details: KM12, 48 h; for TGI: read-out: pTGI (converted)
HCT-15 = assay: Growth inhibition of human HCT15 cells after 48 hrs by sulforhodamine B assay; details: HCT-15, 48 h; for TGI: read-out: pTGI (converted)
HCC 2998 = assay: Growth inhibition of human HCC2998 cells after 48 hrs by sulforhodamine B assay; details: HCC 2998, 48 h; for TGI: read-out: pTGI (converted)
NCI-H23 = assay: Growth inhibition of human NCI-H23 cells after 48 hrs by sulforhodamine B assay; details: NCI-H23, 48 h; for TGI: read-out: pTGI (converted)
MDA-MB-231 = assay: Growth inhibition of human MDA-MB-231/ATCC cells after 48 hrs by sulforhodamine B assay; details: MDA-MB-231, 48 h; for CC50: read-out: pLC50 (the source's name) (converted); for TGI: read-out: pTGI (converted)
HOP-62 = assay: Growth inhibition of human HOP62 cells after 48 hrs by sulforhodamine B assay; details: HOP-62, 48 h; for TGI: read-out: pTGI (converted)
U-251 = assay: Growth inhibition of human U251 cells after 48 hrs by sulforhodamine B assay; details: U-251, 48 h; for TGI: read-out: pTGI (converted)
OVCAR-5 = assay: Growth inhibition of human OVCAR5 cells after 48 hrs by sulforhodamine B assay; details: OVCAR-5, 48 h
TK-10 = assay: Growth inhibition of human TK10 cells after 48 hrs by sulforhodamine B assay; details: TK-10, 48 h; for TGI: read-out: pTGI (converted)
SN12C = assay: Growth inhibition of human SN12C cells after 48 hrs by sulforhodamine B assay; details: for TGI: read-out: pTGI (converted)
K562 = assay: Growth inhibition of human K562 cells after 48 hrs by sulforhodamine B assay; details: K562, 48 h; for TGI: read-out: pTGI (converted)
HL-60(TB) = assay: Growth inhibition of human HL-60(TB) cells after 48 hrs by sulforhodamine B assay; details: HL-60, 48 h; for CC50: read-out: pLC50 (the source's name) (converted); for TGI: read-out: pTGI (converted)
Procedure, shortened: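 Run in the NCI 60 cell-line screen as the full 5-dose assay that follows initial single-dose testing; GI50 is read from the dose series.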

T47D = assay: Growth inhibition of human T47D cells after 48 hrs by sulforhodamine B assay; details: for TGI: read-out: pTGI (converted)
CCRF-CEM = assay: Growth inhibition of human CCRF-CEM cells after 48 hrs by sulforhodamine B assay; details: for TGI: read-out: pTGI (converted)
RPMI-8226 = assay: Growth inhibition of human RPMI8226 cells after 48 hrs by sulforhodamine B assay; details: RPMI-8226, 48 h; for TGI: read-out: pTGI (converted)
SK-MEL-5 = assay: Growth inhibition of human SK-MEL-5 cells after 48 hrs by sulforhodamine B assay; details: SK-MEL-5, 48 h; for TGI: read-out: pTGI (converted)
NCI-H322M = assay: Growth inhibition of human NCI-H322M cells after 48 hrs by sulforhodamine B assay; details: for TGI: read-out: pTGI (converted)
[1] = Growth inhibition of human Hs 578T cells after 48 hrs by sulforhodamine B assay

## COc1cc(/C=C/c2cc(O)c3c(c2)C[C@@H]2C(C)(C)[C@H](O)CC[C@@]2(C)O3)cc(O)c1C/C=C(\C)CCC=C(C)C
MOLT-4
  GI50: 0.0339 µM
  LC50: 100 µM
  TGI: 0.245 µM
OVCAR-8
  GI50: 2.82 µM
  LC50: 51.3 µM
  TGI: 12.6 µM
SK-MEL-2
  GI50: 6.92 µM
  LC50: 56.2 µM
  TGI: 22.4 µM
CAKI-1
  GI50: 1.7 µM
  LC50: 38.9 µM
  TGI: 6.76 µM
IGROV-1
  GI50: 2.09 µM
  LC50: 40.7 µM
  TGI: 11 µM
HCT-116
  GI50: 0.603 µM
  LC50: 6.31 µM
  TGI: 2.34 µM
EKVX
  GI50: 0.977 µM
  LC50 (50% lethal concentration): 36.3 µM
  TGI: 10.2 µM
OVCAR-3
  GI50: 1.45 µM
  LC50: 15.5 µM
  TGI: 4.07 µM
NCI-H460
  GI50: 0.339 µM
  LC50 (concentration killing 50% of cells): 64.6 µM
  TGI: 9.12 µM
SF-295
  LC50: 26.9 µM
  TGI: 0.195 µM
SF-295; read-out: GI50
  GI50: 0.022 µM
SF-295; read-out: pGI50 (converted)
  GI50: 0.024 µM
NCI-H226
  GI50: 5.89 µM
  LC50: 55 µM
  TGI: 21.4 µM
SK-OV-3
  GI50: 1.38 µM
  LC50: 38 µM
  TGI: 14.8 µM
OVCAR-4
  GI50: 2.63 µM
  LC50: 63.1 µM
  TGI: 19.1 µM
UO-31
  GI50: 0.178 µM
  LC50: 37.2 µM
  TGI: 11.5 µM
KM12
  GI50: 1.17 µM
  LC50: 7.08 µM
  TGI: 2.88 µM
HCT-15
  GI50: 1.12 µM
  LC50: 7.94 µM
  TGI: 2.95 µM
HCC 2998
  GI50: 0.851 µM
  LC50: 9.33 µM
  TGI: 2.95 µM
NCI-H23
  GI50: 1.51 µM
  LC50: 26.3 µM
  TGI: 4.47 µM
MDA-MB-231
  GI50: 1.2 µM
  CC50: 8.13 µM
  TGI: 2.88 µM
HOP-62
  GI50: 0.479 µM
  LC50: 30.2 µM
  TGI: 8.13 µM
U-251
  GI50: 0.0759 µM
  LC50: 10.7 µM
  TGI: 2.63 µM
OVCAR-5
  GI50: 2.51 µM
  LC50: 45.7 µM
OVCAR-5; read-out: pTGI (converted)
  TGI: 13.2 µM
TK-10
  GI50: 2.19 µM
  LC50: 41.7 µM
  TGI: 8.91 µM
SN12C
  GI50: 1.51 µM
  LC50: 8.51 µM
  TGI: 3.63 µM
K562
  GI50: 0.263 µM
  LC50: 100 µM
  TGI: 6.92 µM
HL-60(TB)
  GI50: 0.0468 µM
  CC50: 37.2 µM
  TGI: 1.45 µM
T47D
  GI50: 1.41 µM
  LC50: 39.8 µM
  TGI: 7.08 µM
CCRF-CEM
  GI50: 0.12 µM
  LC50: 100 µM
  TGI: 4.37 µM
RPMI-8226
  GI50: 0.0105 µM
  LC50: 100 µM
  TGI: 0.347 µM
SK-MEL-5
  GI50: 0.955 µM
  LC50: 5.37 µM
  TGI: 2.29 µM
NCI-H322M
  GI50: 3.39 µM
  LC50: 43.7 µM
  TGI: 14.1 µM
[1]
  GI50: 0.0372 µM
[1]; read-out: pLC50 (the source's name) (converted)
  CC50: 26.9 µM
[1]; read-out: pTGI (converted)
  TGI: 0.776 µM

## COc1cc(/C=C/c2cc3c(c(OC)c2)O[C@]2(C)CC[C@@H](O)C(C)(C)[C@H]2C3)cc(O)c1C/C=C(\C)CCC=C(C)C
MOLT-4
  GI50: 0.891 µM
  LC50: 33.1 µM
  TGI: 2.75 µM
OVCAR-8
  GI50: 5.5 µM
  LC50: 30.9 µM
  TGI: 13.2 µM
SK-MEL-2
  GI50: 5.37 µM
  LC50: 27.5 µM
  TGI: 12 µM
CAKI-1
  GI50: 1.12 µM
  LC50: > 50.1 µM
  TGI: 6.61 µM
IGROV-1
  GI50: 5.75 µM
  LC50: 30.9 µM
  TGI: 13.5 µM
HCT-116
  GI50: 3.24 µM
  LC50: 21.9 µM
  TGI: 9.77 µM
EKVX
  GI50: 2.09 µM
  LC50 (50% lethal concentration): 32.4 µM
  TGI: 10.7 µM
OVCAR-3
  GI50: 3.63 µM
  LC50: 23.4 µM
  TGI: 10.5 µM
NCI-H460
  GI50: 1.32 µM
  LC50 (concentration killing 50% of cells): 16.2 µM
  TGI: 5.25 µM
SF-295
  LC50: 3.89 µM
  TGI: 0.871 µM
SF-295; read-out: GI50
  GI50: 0.19 µM
SF-295; read-out: pGI50 (converted)
  GI50: 0.186 µM
NCI-H226
  GI50: 5.89 µM
  LC50: 25.7 µM
  TGI: 12.3 µM
SK-OV-3
  GI50: 3.24 µM
  LC50: > 50.1 µM
  TGI: 18.2 µM
OVCAR-4
  GI50: 5.75 µM
  LC50: 28.8 µM
  TGI: 12.9 µM
UO-31
  GI50: 1.12 µM
  LC50: 21.9 µM
  TGI: 7.59 µM
KM12
  GI50: 1.35 µM
  LC50: 18.6 µM
  TGI: 6.03 µM
HCT-15
  GI50: 1.29 µM
  LC50: 17.8 µM
  TGI: 6.03 µM
HCC 2998
  GI50: 1.7 µM
  LC50: 22.4 µM
  TGI: 10 µM
NCI-H23
  GI50: 5.62 µM
  LC50: 26.9 µM
  TGI: 12.3 µM
MDA-MB-231
  GI50: 2.04 µM
  CC50: 19.5 µM
  TGI: 7.76 µM
HOP-62
  GI50: 0.832 µM
  LC50: 11 µM
  TGI: 2.82 µM
U-251
  GI50: 0.417 µM
  LC50: 19.5 µM
  TGI: 7.76 µM
TK-10
  GI50: 7.08 µM
  LC50: 32.4 µM
  TGI: 15.1 µM
SN12C
  GI50: 5.89 µM
  LC50: 28.8 µM
  TGI: 13.2 µM
K562
  GI50: 1.2 µM
  LC50: 22.9 µM
  TGI: 4.07 µM
HL-60(TB)
  GI50: 1.51 µM
  CC50: 30.2 µM
  TGI: 6.61 µM
T47D
  GI50: 2.29 µM
  LC50: 23.4 µM
  TGI: 9.12 µM
CCRF-CEM
  GI50: 1.41 µM
  LC50: > 50.1 µM
  TGI: 13.8 µM
RPMI-8226
  GI50: 0.178 µM
  LC50: > 50.1 µM
  TGI: 1.55 µM
SK-MEL-5
  GI50: 0.955 µM
  LC50: 6.92 µM
  TGI: 2.34 µM
NCI-H322M
  GI50: 6.76 µM
  LC50: > 50.1 µM
  TGI: 18.6 µM
